Source: ChEMBL document CHEMBL1641566, “N-(Pyridin-3-yl)benzamides as selective inhibitors of human aldosterone synthase (CYP11B2)” (Bioorg Med Chem Lett, 2011)

Legend:
[1] = target: T1, CYP11B1 (steroid-11beta-hydroxylase) (Homo sapiens, UniProt P15538); assay: Inhibition of human steroid-11beta-hydroxylase expressed in chinese hamster V79 cells at 500 nM using 11-deoxycorticosterone as substrate
T1 sequence (P15538 whole entry): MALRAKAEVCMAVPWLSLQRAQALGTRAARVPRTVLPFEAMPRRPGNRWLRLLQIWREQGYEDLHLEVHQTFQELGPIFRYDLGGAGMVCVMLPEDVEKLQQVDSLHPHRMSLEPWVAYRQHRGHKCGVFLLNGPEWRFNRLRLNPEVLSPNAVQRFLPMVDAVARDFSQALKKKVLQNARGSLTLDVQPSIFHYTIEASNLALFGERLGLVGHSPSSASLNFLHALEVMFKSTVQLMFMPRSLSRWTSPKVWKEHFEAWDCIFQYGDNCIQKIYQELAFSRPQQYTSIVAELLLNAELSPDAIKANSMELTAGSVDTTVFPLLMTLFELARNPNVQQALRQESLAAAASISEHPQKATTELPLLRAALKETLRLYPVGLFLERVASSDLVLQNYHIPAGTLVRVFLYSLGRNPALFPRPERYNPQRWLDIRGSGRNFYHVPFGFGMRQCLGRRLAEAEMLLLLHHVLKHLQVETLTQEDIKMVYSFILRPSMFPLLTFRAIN

[2] = target: T2, Cytochrome P450 11B2, mitochondrial (Homo sapiens, UniProt P19099); assay: Inhibition of human aldosterone synthase expressed in chinese hamster V79 cells at 500 nM using 11-deoxycorticosterone as substrate; conditions: read-out: INH
T2 sequence (P19099 whole entry): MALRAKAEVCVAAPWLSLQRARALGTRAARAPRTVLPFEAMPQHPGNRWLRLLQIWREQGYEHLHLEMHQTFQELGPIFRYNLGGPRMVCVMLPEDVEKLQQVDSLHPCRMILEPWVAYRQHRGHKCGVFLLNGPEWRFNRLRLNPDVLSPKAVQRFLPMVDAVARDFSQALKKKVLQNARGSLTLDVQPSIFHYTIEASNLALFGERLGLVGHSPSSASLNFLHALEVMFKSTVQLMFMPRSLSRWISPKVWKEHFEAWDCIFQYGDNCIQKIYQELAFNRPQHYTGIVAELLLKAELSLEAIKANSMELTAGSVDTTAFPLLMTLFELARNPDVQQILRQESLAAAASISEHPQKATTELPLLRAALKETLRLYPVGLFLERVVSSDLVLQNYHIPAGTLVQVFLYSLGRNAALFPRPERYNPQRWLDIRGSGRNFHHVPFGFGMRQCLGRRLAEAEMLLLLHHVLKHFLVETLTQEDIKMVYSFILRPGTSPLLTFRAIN

CYP19 (aromatase) = target: T3, CYP19 (aromatase) (Homo sapiens, UniProt P11511); assay: Inhibition of human placental CYP19 at 500 nM using androstenedione as substrate; conditions: human placental CYP19, probe androstenedione
T3 sequence (P11511 whole entry): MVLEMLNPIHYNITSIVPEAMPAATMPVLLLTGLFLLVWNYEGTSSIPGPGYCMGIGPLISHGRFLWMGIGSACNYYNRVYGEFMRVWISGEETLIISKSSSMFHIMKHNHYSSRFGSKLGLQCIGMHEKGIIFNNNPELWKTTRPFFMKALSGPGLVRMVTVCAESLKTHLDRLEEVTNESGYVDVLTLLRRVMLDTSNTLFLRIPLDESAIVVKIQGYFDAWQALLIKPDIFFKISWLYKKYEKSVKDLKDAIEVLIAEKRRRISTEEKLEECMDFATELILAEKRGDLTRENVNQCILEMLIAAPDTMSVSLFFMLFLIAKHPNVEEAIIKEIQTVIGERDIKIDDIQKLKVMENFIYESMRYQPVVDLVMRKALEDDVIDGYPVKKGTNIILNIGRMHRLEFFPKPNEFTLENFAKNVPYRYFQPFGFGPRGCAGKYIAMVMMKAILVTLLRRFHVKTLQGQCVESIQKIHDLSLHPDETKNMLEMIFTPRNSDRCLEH
Method in brief: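 Human placental CYP19 as enzyme source; substrate androstenedione at 500 nM.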

[3] = target: T2, Cytochrome P450 11B2, mitochondrial; assay: Inhibition of human aldosterone synthase expressed in chinese hamster V79 cells using 11-deoxycorticosterone as substrate; format: cell-based
[4] = target: T4, Cytochrome P450 11B1, mitochondrial (Homo sapiens, UniProt P15538); assay: Inhibition of human steroid-11beta-hydroxylase expressed in chinese hamster V79 cells using 11-deoxycorticosterone as substrate; format: cell-based
T4 sequence (P15538 whole entry): T1 sequence (P15538 whole entry)

[5] = target: T5, CYP17 (steroid 17-alpha-hydroxylase/17,20 lyase) (Homo sapiens, UniProt P05093); assay: Inhibition of human CYP17 expressed in Escherichia coli at 2000 nM using progesterone as substrate; conditions: probe progesterone
T5 sequence (P05093 whole entry): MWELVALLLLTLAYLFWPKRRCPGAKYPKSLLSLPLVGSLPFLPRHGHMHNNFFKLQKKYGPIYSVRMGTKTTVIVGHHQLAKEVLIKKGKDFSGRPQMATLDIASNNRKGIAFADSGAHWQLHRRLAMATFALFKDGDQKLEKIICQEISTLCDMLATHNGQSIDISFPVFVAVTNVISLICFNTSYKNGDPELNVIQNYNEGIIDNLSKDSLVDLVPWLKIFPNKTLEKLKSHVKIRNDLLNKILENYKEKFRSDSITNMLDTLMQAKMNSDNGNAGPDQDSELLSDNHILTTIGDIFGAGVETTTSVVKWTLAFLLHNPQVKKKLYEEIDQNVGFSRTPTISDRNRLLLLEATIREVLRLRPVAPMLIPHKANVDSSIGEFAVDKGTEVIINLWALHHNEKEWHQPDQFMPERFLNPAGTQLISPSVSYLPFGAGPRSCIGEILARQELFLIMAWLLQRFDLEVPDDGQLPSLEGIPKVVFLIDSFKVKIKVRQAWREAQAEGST
Method in brief: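 50,000 g sediment of homogenate from E. coli recombinantly expressing human CYP17; substrate progesterone at 25 µM; inhibitor tested at 2.0 µM.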

Homo sapiens = species on record: Homo sapiens; assay: Selectivity ratio of IC50 for human steroid-11beta-hydroxylase to IC50 for human aldosterone synthase

| SMILES | inhibition at 0.5 µM ([1]; probe 11-deoxycorticosterone) | inhibition at 0.5 µM [2] | inhibition at 0.5 µM (CYP19 (aromatase)) | IC50 [3] | inhibition at 0.5 µM ([1]; v79) | IC50 [4] | inhibition at 2 µM [5] | Ratio IC50 (Homo sapiens) |
| --- | --- | --- | --- | --- | --- | --- | --- | --- |
| O=C(Nc1cccnc1)c1ccccc1 | 2% | 30% |  |  |  |  |  |  |
| O=C(Nc1cccnc1)c1ccc(-c2ccccc2)cc1 | 0% | 6% |  |  |  |  |  |  |
| O=C(Nc1cccnc1)c1ccncc1 | 4% | 39% |  |  |  |  |  |  |
| N#Cc1ccc(C(=O)Nc2cccnc2)cc1 |  | 81% | 0.2% | 0.078 µM | 9% | 7.5 µM | 0.2% | 96 |
| O=C(Nc1cccnc1)c1cncc(Br)c1 | 0.4% | 29% |  |  |  |  |  |  |
| O=C1CCc2cc(-c3cncc4ccccc34)ccc2N1 | 91% |  |  |  |  |  |  |  |
| O=C(Nc1cccnc1)c1cccc(Cl)c1Cl | 4% | 51% |  |  |  |  |  |  |
| O=C(Nc1cccnc1)c1ccc(Cl)cc1 | 5% | 88% | 0% | 0.065 µM |  | 10.2 µM | 1.3% | 157 |
| O=C(Nc1cccnc1)c1ccc(C(F)(F)F)cc1 | 1% | 1% |  |  |  |  |  |  |
| COc1ccc(C(=O)Nc2cccnc2)cc1OC | 0.1% | 2% |  |  |  |  |  |  |
| O=C(Nc1cccnc1)c1ccc(F)c(F)c1 | 6% | 83% | 0.5% | 0.0535 µM |  | 5.92 µM | 1% | 111 |
| O=C(Nc1cccnc1)c1ccc([N+](=O)[O-])cc1 | 0% | 64% | 0% | 0.145 µM |  | 24.8 µM | 1% | 171 |
| O=C(Nc1cccnc1)c1cccnc1 | 3% | 8% |  |  |  |  |  |  |
| Cc1ccc(C(=O)Nc2cccnc2)cc1 | 0% | 25% |  |  |  |  |  |  |
| COc1ccc(C(=O)Nc2cccnc2)cc1 | 0% | 19% |  |  |  |  |  |  |
| O=C(Nc1cccnc1)c1cc(F)c(F)cc1F | 2% | 70% | 0% | 0.166 µM |  | 16.1 µM | 0.6% | 97 |
| O=C(Nc1cccnc1)c1cccc(Cl)c1 | 0% | 26% |  |  |  |  |  |  |
| O=C(Nc1cccnc1)c1ccccc1F | 1% | 34% |  |  |  |  |  |  |
| O=C(Nc1cccnc1)c1ccc(Br)cc1 |  | 64% | 0.1% | 0.104 µM | 0% | 16.7 µM | 4.3% | 161 |
| O=C(Nc1cccnc1)c1ccc(F)cc1 | 7% | 86% | 1.1% | 0.082 µM |  | 14.3 µM | 0.3% | 174 |
| O=C(Nc1cccnc1)c1ccc(OC(F)(F)F)cc1 | 3% | 3% |  |  |  |  |  |  |
| CC(C)(C(=O)c1cccnc1)c1cccnc1 [METYRAPONE] | 94% | 79% | 0% |  |  |  | 0% |  |
